Assay results taken from ChEMBL document CHEMBL4689842, “EUbOPEN Chemogenomics Library wave 1” (2021).

System: HEK-293T
Assay: Multiplex assay against HEK293T;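 on Population Tubulin-Different-Phenotype (%): share of the cells with healthy nuclei that show this phenotype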
Type: toxicity, cell-based
Conditions: human
Method in brief: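 Cells were classed with CellPathfinder machine-learning gating, first as Hoechst high-intensity objects or normal cells, then (normal cells) as healthy, pyknosed or fragmented nuclei, and finally (pyknosed cells) as mitotic or apoptotic. Staining of live cells at seeding used Hoechst33342, BioTracker Green Microtubule Cytoskeleton Dye, MitoTracker Red and Annexin V Alexa Fluor 680, with imaging on a CQ1 microscope at 37°C and 5% CO2 after compound addition. Tubulin, mitochondrial-mass and membrane-permeability phenotypes are per cents of healthy-nucleus cells.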

[1] = 12 h, 1 µM, compound concentration 1 uM, replicate 1
[2] = 12 h, 1 µM, compound concentration 1 uM, replicate 2
[3] = 12 h, 10 µM, compound concentration 10 uM, replicate 1
[4] = 12 h, 10 µM, compound concentration 10 uM, replicate 2
[5] = 24 h, 1 µM, compound concentration 1 uM, replicate 1
[6] = 24 h, 1 µM, compound concentration 1 uM, replicate 2
[7] = 24 h, 10 µM, compound concentration 10 uM, replicate 1
[8] = 24 h, 10 µM, compound concentration 10 uM, replicate 2
[9] = 48 h, 1 µM, compound concentration 1 uM, replicate 1
[10] = 48 h, 1 µM, compound concentration 1 uM, replicate 2
[11] = 48 h, 10 µM, compound concentration 10 uM, replicate 1
[12] = 48 h, 10 µM, compound concentration 10 uM, replicate 2

COc1ccc(-c2ccc3ncc4c(c3c2)n(-c2ccc(N3CCNCC3)c(C(F)(F)F)c2)c(=O)n4C)cn1.O=C(O)/C=C\C(=O)O [BGT-226]
Population Apoptotic (%) [1]: 70%
Population Fragmented Nuclei (%) [1]: 22%
Population Healthy Nuclei (%) [1]: 2%
Population Hoechst High Intensity Objects (%) [1]: 25%
Population Mitochondria Different-Phenotype (%) [1]: 87%
Population Mitotic Cells (%) [1]: 29%
Population Normal (%) [1]: 74%
Population Pyknosed Nuclei (%) [1]: 74%
Population Tubulin-Different-Phenotype (%) [1]: 87%
Total Cell Count [1]: 358
Population Apoptotic (%) [2]: 78%
Population Fragmented Nuclei (%) [2]: 8%
Population Healthy Nuclei (%) [2]: 6%
Population Hoechst High Intensity Objects (%) [2]: 10%
Population Membrane Permeable-Phenotype (%) [2]: 0%
Population Mitochondria Different-Phenotype (%) [2]: 100%
Population Mitotic Cells (%) [2]: 21%
Population Normal (%) [2]: 89%
Population Pyknosed Nuclei (%) [2]: 84%
Population Tubulin-Different-Phenotype (%) [2]: 90%
Total Cell Count [2]: 162
Population Apoptotic (%) [3]: 72%
Population Fragmented Nuclei (%) [3]: 28%
Population Healthy Nuclei (%) [3]: 0%
Population Hoechst High Intensity Objects (%) [3]: 28%
Population Membrane Permeable-Phenotype (%) [3]: 50%
Population Mitochondria Different-Phenotype (%) [3]: 50%
Population Mitotic Cells (%) [3]: 27%
Population Normal (%) [3]: 71%
Population Pyknosed Nuclei (%) [3]: 70%
Population Tubulin-Different-Phenotype (%) [3]: 100%
Total Cell Count [3]: 306
Population Apoptotic (%) [4]: 96%
Population Fragmented Nuclei (%) [4]: 51%
Population Healthy Nuclei (%) [4]: 7%
Population Hoechst High Intensity Objects (%) [4]: 45%
Population Membrane Permeable-Phenotype (%) [4]: 11%
Population Mitochondria Different-Phenotype (%) [4]: 16%
Population Mitotic Cells (%) [4]: 3%
Population Normal (%) [4]: 54%
Population Pyknosed Nuclei (%) [4]: 41%
Population Tubulin-Different-Phenotype (%) [4]: 66%
Total Cell Count [4]: 454
Population Apoptotic (%) [5]: 70%
Population Fragmented Nuclei (%) [5]: 27%
Population Healthy Nuclei (%) [5]: 2%
Population Hoechst High Intensity Objects (%) [5]: 20%
Population Membrane Permeable-Phenotype (%) [5]: 12%
Population Mitochondria Different-Phenotype (%) [5]: 75%
Population Mitotic Cells (%) [5]: 29%
Population Normal (%) [5]: 79%
Population Pyknosed Nuclei (%) [5]: 69%
Population Tubulin-Different-Phenotype (%) [5]: 75%
Total Cell Count [5]: 358
Population Apoptotic (%) [6]: 84%
Population Fragmented Nuclei (%) [6]: 9%
Population Healthy Nuclei (%) [6]: 9%
Population Hoechst High Intensity Objects (%) [6]: 8%
Population Membrane Permeable-Phenotype (%) [6]: 7%
Population Mitochondria Different-Phenotype (%) [6]: 92%
Population Mitotic Cells (%) [6]: 15%
Population Normal (%) [6]: 91%
Population Pyknosed Nuclei (%) [6]: 81%
Population Tubulin-Different-Phenotype (%) [6]: 92%
Total Cell Count [6]: 169
Population Apoptotic (%) [7]: 77%
Population Fragmented Nuclei (%) [7]: 38%
Population Healthy Nuclei (%) [7]: 0%
Population Hoechst High Intensity Objects (%) [7]: 35%
Population Membrane Permeable-Phenotype (%) [7]: 0%
Population Mitochondria Different-Phenotype (%) [7]: 0%
Population Mitotic Cells (%) [7]: 22%
Population Normal (%) [7]: 64%
Population Pyknosed Nuclei (%) [7]: 61%
Population Tubulin-Different-Phenotype (%) [7]: 0%
Total Cell Count [7]: 317
Population Apoptotic (%) [8]: 98%
Population Fragmented Nuclei (%) [8]: 48%
Population Healthy Nuclei (%) [8]: 15%
Population Hoechst High Intensity Objects (%) [8]: 46%
Population Membrane Permeable-Phenotype (%) [8]: 25%
Population Mitochondria Different-Phenotype (%) [8]: 28%
Population Mitotic Cells (%) [8]: 1%
Population Normal (%) [8]: 53%
Population Pyknosed Nuclei (%) [8]: 35%
Population Tubulin-Different-Phenotype (%) [8]: 77%
Total Cell Count [8]: 422
Population Apoptotic (%) [9]: 74%
Population Fragmented Nuclei (%) [9]: 38%
Population Healthy Nuclei (%) [9]: 1%
Population Hoechst High Intensity Objects (%) [9]: 21%
Population Membrane Permeable-Phenotype (%) [9]: 0%
Population Mitochondria Different-Phenotype (%) [9]: 100%
Population Mitotic Cells (%) [9]: 25%
Population Normal (%) [9]: 78%
Population Pyknosed Nuclei (%) [9]: 60%
Population Tubulin-Different-Phenotype (%) [9]: 100%
Total Cell Count [9]: 380
Population Apoptotic (%) [10]: 84%
Population Fragmented Nuclei (%) [10]: 10%
Population Healthy Nuclei (%) [10]: 18%
Population Hoechst High Intensity Objects (%) [10]: 11%
Population Membrane Permeable-Phenotype (%) [10]: 3%
Population Mitochondria Different-Phenotype (%) [10]: 88%
Population Mitotic Cells (%) [10]: 15%
Population Normal (%) [10]: 88%
Population Pyknosed Nuclei (%) [10]: 71%
Population Tubulin-Different-Phenotype (%) [10]: 85%
Total Cell Count [10]: 166
Population Apoptotic (%) [11]: 85%
Population Fragmented Nuclei (%) [11]: 45%
Population Healthy Nuclei (%) [11]: 0%
Population Hoechst High Intensity Objects (%) [11]: 42%
Population Membrane Permeable-Phenotype (%) [11]: 0%
Population Mitochondria Different-Phenotype (%) [11]: 0%
Population Mitotic Cells (%) [11]: 14%
Population Normal (%) [11]: 57%
Population Pyknosed Nuclei (%) [11]: 54%
Population Tubulin-Different-Phenotype (%) [11]: 0%
Total Cell Count [11]: 360
Population Apoptotic (%) [12]: 98%
Population Fragmented Nuclei (%) [12]: 53%
Population Healthy Nuclei (%) [12]: 22%
Population Hoechst High Intensity Objects (%) [12]: 44%
Population Membrane Permeable-Phenotype (%) [12]: 14%
Population Mitochondria Different-Phenotype (%) [12]: 48%
Population Mitotic Cells (%) [12]: 1%
Population Normal (%) [12]: 55%
Population Pyknosed Nuclei (%) [12]: 24%
Population Tubulin-Different-Phenotype (%) [12]: 75%
Total Cell Count [12]: 397

C=CC(=O)Nc1ccc2[nH]c(=O)n(C3CCN(Cc4ccc(-c5nc6cc[nH]c(=O)c6cc5-c5ccccc5)cc4)CC3)c2c1 [Borussertib]
Population Apoptotic (%) [1]: 18%
Population Fragmented Nuclei (%) [1]: 16%
Population Healthy Nuclei (%) [1]: 66%
Population Hoechst High Intensity Objects (%) [1]: 13%
Population Membrane Permeable-Phenotype (%) [1]: 5%
Population Mitochondria Different-Phenotype (%) [1]: 5%
Population Mitotic Cells (%) [1]: 81%
Population Normal (%) [1]: 86%
Population Pyknosed Nuclei (%) [1]: 17%
Population Tubulin-Different-Phenotype (%) [1]: 5%
Total Cell Count [1]: 656
Population Apoptotic (%) [2]: 14%
Population Fragmented Nuclei (%) [2]: 7%
Population Healthy Nuclei (%) [2]: 86%
Population Hoechst High Intensity Objects (%) [2]: 3%
Population Membrane Permeable-Phenotype (%) [2]: 3%
Population Mitochondria Different-Phenotype (%) [2]: 12%
Population Mitotic Cells (%) [2]: 85%
Population Normal (%) [2]: 96%
Population Pyknosed Nuclei (%) [2]: 5%
Population Tubulin-Different-Phenotype (%) [2]: 12%
Total Cell Count [2]: 1375
Population Apoptotic (%) [3]: 24%
Population Fragmented Nuclei (%) [3]: 17%
Population Healthy Nuclei (%) [3]: 48%
Population Hoechst High Intensity Objects (%) [3]: 13%
Population Membrane Permeable-Phenotype (%) [3]: 9%
Population Mitochondria Different-Phenotype (%) [3]: 25%
Population Mitotic Cells (%) [3]: 75%
Population Normal (%) [3]: 86%
Population Pyknosed Nuclei (%) [3]: 33%
Population Tubulin-Different-Phenotype (%) [3]: 44%
Total Cell Count [3]: 585
Population Apoptotic (%) [4]: 17%
Population Fragmented Nuclei (%) [4]: 4%
Population Healthy Nuclei (%) [4]: 84%
Population Hoechst High Intensity Objects (%) [4]: 4%
Population Membrane Permeable-Phenotype (%) [4]: 12%
Population Mitochondria Different-Phenotype (%) [4]: 43%
Population Mitotic Cells (%) [4]: 82%
Population Normal (%) [4]: 95%
Population Pyknosed Nuclei (%) [4]: 11%
Population Tubulin-Different-Phenotype (%) [4]: 82%
Total Cell Count [4]: 1080
Population Apoptotic (%) [5]: 15%
Population Fragmented Nuclei (%) [5]: 14%
Population Healthy Nuclei (%) [5]: 75%
Population Hoechst High Intensity Objects (%) [5]: 11%
Population Membrane Permeable-Phenotype (%) [5]: 8%
Population Mitochondria Different-Phenotype (%) [5]: 3%
Population Mitotic Cells (%) [5]: 84%
Population Normal (%) [5]: 88%
Population Pyknosed Nuclei (%) [5]: 9%
Population Tubulin-Different-Phenotype (%) [5]: 10%
Total Cell Count [5]: 716
Population Apoptotic (%) [6]: 11%
Population Fragmented Nuclei (%) [6]: 19%
Population Healthy Nuclei (%) [6]: 77%
Population Hoechst High Intensity Objects (%) [6]: 4%
Population Membrane Permeable-Phenotype (%) [6]: 9%
Population Mitochondria Different-Phenotype (%) [6]: 4%
Population Mitotic Cells (%) [6]: 88%
Population Normal (%) [6]: 95%
Population Pyknosed Nuclei (%) [6]: 3%
Population Tubulin-Different-Phenotype (%) [6]: 19%
Total Cell Count [6]: 2108
Population Apoptotic (%) [7]: 34%
Population Fragmented Nuclei (%) [7]: 15%
Population Healthy Nuclei (%) [7]: 60%
Population Hoechst High Intensity Objects (%) [7]: 16%
Population Membrane Permeable-Phenotype (%) [7]: 8%
Population Mitochondria Different-Phenotype (%) [7]: 33%
Population Mitotic Cells (%) [7]: 65%
Population Normal (%) [7]: 83%
Population Pyknosed Nuclei (%) [7]: 23%
Population Tubulin-Different-Phenotype (%) [7]: 68%
Total Cell Count [7]: 518
Population Apoptotic (%) [8]: 16%
Population Fragmented Nuclei (%) [8]: 8%
Population Healthy Nuclei (%) [8]: 83%
Population Hoechst High Intensity Objects (%) [8]: 9%
Population Membrane Permeable-Phenotype (%) [8]: 9%
Population Mitochondria Different-Phenotype (%) [8]: 43%
Population Mitotic Cells (%) [8]: 83%
Population Normal (%) [8]: 90%
Population Pyknosed Nuclei (%) [8]: 8%
Population Tubulin-Different-Phenotype (%) [8]: 90%
Total Cell Count [8]: 1115
